Ratio and Ki data for two compounds are collected here from ChEMBL document CHEMBL1147655, “Design and synthesis of 8-octyl-benzolactam-V9, a selective activator for protein kinase C epsilon and eta” (J Med Chem, 2006).

Assay [1] deals with T1, Protein kinase C beta type (Homo sapiens, UniProt P05771). Briefly: Induction of GFP-tagged PKC beta translocation in HeLa cells measured as ratio of fluorescence intensity in plasma membrane to cytosol at 10 uM. The format is cell-based. In short, it runs like this:
(§1)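 HeLa cells transfected with GFP-fused PKC isozyme, cultured 16-48 h, then medium switched to HEPES buffer (135 mM NaCl, 5.4 mM KCl, 1 mM MgCl2, 1.8 mM CaCl2, 5 mM HEPES, 10 mM glucose, pH 7.3). Compound added at stated final concentration, 37 °C; confocal time series (488 nm excitation, 505-550 nm emission). R = membrane/mean cytosolic intensity from line profiles; maximum R reported, SD of at least three measurements.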
Target sequence in this assay (P05771 2-671 limits assumed): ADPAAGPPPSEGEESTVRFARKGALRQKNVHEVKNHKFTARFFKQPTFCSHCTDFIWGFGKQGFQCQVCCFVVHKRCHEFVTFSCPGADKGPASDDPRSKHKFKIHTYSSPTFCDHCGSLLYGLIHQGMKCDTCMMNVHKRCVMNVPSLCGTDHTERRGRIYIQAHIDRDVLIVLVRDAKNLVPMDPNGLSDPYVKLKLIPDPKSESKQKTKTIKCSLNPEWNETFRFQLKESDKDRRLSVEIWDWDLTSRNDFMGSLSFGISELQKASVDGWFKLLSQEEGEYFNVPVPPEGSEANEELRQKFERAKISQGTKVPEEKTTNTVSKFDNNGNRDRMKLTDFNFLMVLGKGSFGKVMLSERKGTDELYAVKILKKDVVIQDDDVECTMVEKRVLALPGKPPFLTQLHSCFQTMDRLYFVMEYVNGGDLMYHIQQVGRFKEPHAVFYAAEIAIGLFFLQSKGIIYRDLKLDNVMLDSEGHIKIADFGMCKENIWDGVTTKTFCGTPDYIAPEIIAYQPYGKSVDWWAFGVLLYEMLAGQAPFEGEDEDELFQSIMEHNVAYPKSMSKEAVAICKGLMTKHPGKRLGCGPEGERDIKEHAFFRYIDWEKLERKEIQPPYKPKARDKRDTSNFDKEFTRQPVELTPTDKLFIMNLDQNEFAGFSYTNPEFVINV

Assay [2] concerns the target T2, Protein kinase C epsilon type (Homo sapiens) (UniProt Q02156).
T2 sequence (whole entry): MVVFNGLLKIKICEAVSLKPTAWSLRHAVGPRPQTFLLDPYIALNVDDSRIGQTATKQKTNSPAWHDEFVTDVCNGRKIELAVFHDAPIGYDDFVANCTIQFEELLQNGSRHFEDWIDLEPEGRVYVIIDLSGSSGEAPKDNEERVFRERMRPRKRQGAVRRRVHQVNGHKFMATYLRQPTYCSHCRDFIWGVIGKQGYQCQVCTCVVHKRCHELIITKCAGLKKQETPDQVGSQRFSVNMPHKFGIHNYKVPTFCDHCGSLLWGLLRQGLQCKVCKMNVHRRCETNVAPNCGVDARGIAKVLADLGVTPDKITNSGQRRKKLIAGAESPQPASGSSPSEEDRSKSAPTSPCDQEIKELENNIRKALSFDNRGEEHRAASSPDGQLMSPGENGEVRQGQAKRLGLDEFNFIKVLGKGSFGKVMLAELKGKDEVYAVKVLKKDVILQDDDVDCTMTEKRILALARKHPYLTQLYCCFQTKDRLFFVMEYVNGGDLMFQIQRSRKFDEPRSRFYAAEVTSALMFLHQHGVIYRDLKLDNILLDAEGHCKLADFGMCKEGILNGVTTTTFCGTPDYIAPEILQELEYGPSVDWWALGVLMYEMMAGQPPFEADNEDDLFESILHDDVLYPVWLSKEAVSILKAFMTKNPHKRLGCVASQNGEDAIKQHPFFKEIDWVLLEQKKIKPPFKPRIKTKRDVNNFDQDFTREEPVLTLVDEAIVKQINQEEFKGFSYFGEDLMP
As to the kind of experiment: Induction of GFP-tagged PKC epsilon translocation in HeLa cells measured as ratio of fluorescence intensity in plasma membrane to cytosol at 1 uM. The format is cell-based. In short, it runs like this:
as §1

Assay [3] addresses T2, Protein kinase C epsilon type (Homo sapiens). As to the kind of experiment: Induction of GFP-tagged PKC epsilon translocation in HeLa cells measured as ratio of fluorescence intensity in plasma membrane to cytosol at 0.5 uM. The format is cell-based. In short, it runs like this: as §1
In assay [4] the target is T3, Protein kinase C delta type (Homo sapiens, UniProt Q05655). Briefly: Induction of GFP-tagged PKC delta translocation in HeLa cells measured as ratio of fluorescence intensity in plasma membrane to cytosol at 10 uM. The format is cell-based. In short, it runs like this: as §1
Target sequence in this assay (Q05655 whole entry, looked up): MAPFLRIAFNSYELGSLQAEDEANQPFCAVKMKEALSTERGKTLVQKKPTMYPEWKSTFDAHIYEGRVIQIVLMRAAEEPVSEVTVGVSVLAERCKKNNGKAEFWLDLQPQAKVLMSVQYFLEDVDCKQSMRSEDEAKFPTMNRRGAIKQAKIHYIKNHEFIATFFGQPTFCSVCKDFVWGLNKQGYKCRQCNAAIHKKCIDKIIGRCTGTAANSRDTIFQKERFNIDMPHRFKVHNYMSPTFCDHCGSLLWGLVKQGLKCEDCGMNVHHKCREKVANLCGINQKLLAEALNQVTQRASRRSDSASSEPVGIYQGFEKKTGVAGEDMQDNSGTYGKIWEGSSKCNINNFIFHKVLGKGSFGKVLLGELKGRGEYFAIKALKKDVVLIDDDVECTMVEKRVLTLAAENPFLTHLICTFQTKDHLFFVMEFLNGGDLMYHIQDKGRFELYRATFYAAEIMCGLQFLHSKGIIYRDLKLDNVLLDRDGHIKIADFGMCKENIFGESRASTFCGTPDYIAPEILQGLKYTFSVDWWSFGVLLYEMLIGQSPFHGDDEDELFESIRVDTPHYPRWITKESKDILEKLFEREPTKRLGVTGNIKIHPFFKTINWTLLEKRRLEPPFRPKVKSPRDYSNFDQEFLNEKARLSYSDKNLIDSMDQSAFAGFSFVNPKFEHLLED
Assay [5] deals with T1, Protein kinase C beta type. Briefly: Induction of GFP-tagged PKC beta translocation in HeLa cells measured as ratio of fluorescence intensity in plasma membrane to cytosol at 0.5 uM. The format is cell-based. In outline:
as §1
Target sequence in this assay (P05771 2-671 limits assumed): as the sequence (P05771 2-671 limits assumed) above

The target of assay [6] is T4, Protein kinase C eta type (Homo sapiens, UniProt P24723). As to the kind of experiment: Induction of GFP-tagged PKC eta translocation in HeLa cells measured as ratio of fluorescence intensity in plasma membrane to cytosol at 1 uM. The format is cell-based. In outline:
as §1

Assay [7] has as its target T3, Protein kinase C delta type. Briefly: Induction of GFP-tagged PKC delta translocation in HeLa cells measured as ratio of fluorescence intensity in plasma membrane to cytosol at 1 uM. The format is cell-based. In short, it runs like this: as §1
Target sequence in this assay (Q05655 whole entry, looked up): as the sequence (Q05655 whole entry, looked up) above
In assay [8] the target is T1, Protein kinase C beta type. Briefly: Induction of GFP-tagged PKC beta translocation in HeLa cells measured as ratio of fluorescence intensity in plasma membrane to cytosol at 1 uM. The format is cell-based. In short, it runs like this:
as §1
Target sequence in this assay (P05771 2-671 limits assumed): as the sequence (P05771 2-671 limits assumed) above

Assay [9] addresses T5, Protein kinase C alpha type (Homo sapiens, UniProt P17252). As to the kind of experiment: Induction of GFP-tagged PKC alpha translocation in HeLa cells measured as ratio of fluorescence intensity in plasma membrane to cytosol at 10 uM. The format is cell-based. In outline:
as §1

Assay [10] addresses T4, Protein kinase C eta type. As to the kind of experiment: Induction of GFP-tagged PKC eta translocation in HeLa cells measured as ratio of fluorescence intensity in plasma membrane to cytosol at 0.5 uM. The format is cell-based. In outline:
as §1

The target in assay [11] is T6, Protein kinase C gamma type (Homo sapiens, UniProt P05129). As to the kind of experiment: Induction of GFP-tagged PKC gamma translocation in HeLa cells measured as ratio of fluorescence intensity in plasma membrane to cytosol at 10 uM. The format is cell-based. In short, it runs like this:
as §1

Assay [12] has as its target T4, Protein kinase C eta type. Briefly: Induction of GFP-tagged PKC eta translocation in HeLa cells measured as ratio of fluorescence intensity in plasma membrane to cytosol at 10 uM. The format is cell-based. In outline: as §1
Assay [13] concerns the target T6, Protein kinase C gamma type. Briefly: Induction of GFP-tagged PKC gamma translocation in HeLa cells measured as ratio of fluorescence intensity in plasma membrane to cytosol at 1 uM. The format is cell-based. In short, it runs like this: as §1
The target in assay [14] is T2, Protein kinase C epsilon type (Homo sapiens). As to the kind of experiment: Induction of GFP-tagged PKC epsilon translocation in HeLa cells measured as ratio of fluorescence intensity in plasma membrane to cytosol at 10 uM. The format is cell-based. In short, it runs like this:
as §1

The target in assay [15] is T5, Protein kinase C alpha type. As to the kind of experiment: Induction of GFP-tagged PKC alpha translocation in HeLa cells measured as ratio of fluorescence intensity in plasma membrane to cytosol at 1 uM. The format is cell-based. In outline: as §1
The target in assay [16] is T4, Protein kinase C eta type. As to the kind of experiment: Displacement of [3H]phorbol 12,13-dibutyrate from PKC eta-C1B. A general note: Displacement assays read how much labelled ligand stays bound in the presence of the test substance.
For assay [17], the target named is T7, Protein kinase C epsilon type (Homo sapiens, UniProt Q02156).
T7 sequence (Q02156 whole entry): T2 sequence (whole entry)
As to the kind of experiment: Displacement of [3H]phorbol 12,13-dibutyrate from PKC epsilon-C1B.

The target in assay [18] is T6, Protein kinase C gamma type. As to the kind of experiment: Displacement of [3H]phorbol 12,13-dibutyrate from PKC gamma-C1A.
Assay [19] addresses T5, Protein kinase C alpha type. As to the kind of experiment: Displacement of [3H]phorbol 12,13-dibutyrate from PKC alpha-C1A.
For assay [20], the target named is T3, Protein kinase C delta type. Briefly: Displacement of [3H]phorbol 12,13-dibutyrate from PKC delta-C1B.
In assay [21] the target is T7, Protein kinase C epsilon type. As to the kind of experiment: Displacement of [3H]phorbol 12,13-dibutyrate from PKC epsilon-C1A.
The target of assay [22] is T3, Protein kinase C delta type. As to the kind of experiment: Displacement of [3H]phorbol 12,13-dibutyrate from PKC delta-C1A.
Assay [23] addresses T4, Protein kinase C eta type. Briefly: Displacement of [3H]phorbol 12,13-dibutyrate from PKC eta-C1A.
The target of assay [24] is T1, Protein kinase C beta type. Briefly: Displacement of [3H]phorbol 12,13-dibutyrate from PKC beta-C1A.
For assay [25], the target named is T1, Protein kinase C beta type. Briefly: Displacement of [3H]phorbol 12,13-dibutyrate from PKC beta-C1B.
Assay [26] concerns the target Protein kinase C theta type (Homo sapiens, UniProt Q04759). Briefly: Displacement of [3H]phorbol 12,13-dibutyrate from PKC theta-C1B.
In assay [27] the target is T6, Protein kinase C gamma type. Briefly: Displacement of [3H]phorbol 12,13-dibutyrate from PKC gamma-C1B.
Assay [28] concerns the target T5, Protein kinase C alpha type. Briefly: Displacement of [3H]phorbol 12,13-dibutyrate from PKC alpha-C1B.

T4 sequence (P24723 whole entry): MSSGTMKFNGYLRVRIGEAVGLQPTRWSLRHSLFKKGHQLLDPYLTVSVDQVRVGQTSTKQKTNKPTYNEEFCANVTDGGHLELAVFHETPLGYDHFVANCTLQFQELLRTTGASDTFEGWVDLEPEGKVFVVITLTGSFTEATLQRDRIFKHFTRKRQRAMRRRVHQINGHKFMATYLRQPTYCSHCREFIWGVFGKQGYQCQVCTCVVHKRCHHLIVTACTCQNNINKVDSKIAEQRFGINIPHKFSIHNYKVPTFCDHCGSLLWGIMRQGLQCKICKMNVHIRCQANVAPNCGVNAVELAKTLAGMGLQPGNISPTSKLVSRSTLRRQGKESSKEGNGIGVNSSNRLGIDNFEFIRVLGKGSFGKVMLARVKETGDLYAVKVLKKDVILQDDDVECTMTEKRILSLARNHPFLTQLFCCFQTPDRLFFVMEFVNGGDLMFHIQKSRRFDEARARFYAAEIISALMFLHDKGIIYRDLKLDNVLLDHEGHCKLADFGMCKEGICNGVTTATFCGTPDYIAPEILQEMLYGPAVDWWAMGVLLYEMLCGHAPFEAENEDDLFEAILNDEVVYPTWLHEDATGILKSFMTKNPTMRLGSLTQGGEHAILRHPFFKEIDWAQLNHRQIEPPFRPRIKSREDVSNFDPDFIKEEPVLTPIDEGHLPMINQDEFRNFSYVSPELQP

Turning to `CCCCCCN1C[C@H]2C[C@@H](CO)NC(=O)[C@H](C(C)C)N(C)c3cccc1c32`, the Ratio in assay [1] stood at 2.38; in [2] it was 2.73; in [3], 2.42; in assay [4], 2.41; in assay [5] it was 0.95; in [6], 1.84. In addition, the Ratio in assay [7] turned out to be 0.9; in [8], 2.39; in assay [9], 1.79; in [10], 1.01; in assay [11], 1.53; in [12], 1.92. For the same compound, the Ratio in assay [13] was found to be 0.96; in [14], 4.29; in assay [15], 0.97.
As a reminder, the Ki is a measure of affinity in units of concentration, obtained from inhibition or displacement. Take `CCCCCCCCc1cccc2c1CC[C@@H](CO)NC(=O)[C@H](C(C)C)N2C`: the Ki was 0.144 µM in [16]; 0.51 µM in assay [17]; greater than 10 µM in assay [18]; greater than 10 µM in assay [19]; 0.216 µM in assay [20]; greater than 10 µM in assay [21]. The Ki in [22] is greater than 10 µM; in assay [23] it was greater than 10 µM; in assay [24] it was greater than 10 µM; in [25], greater than 10 µM; in [26] it was 0.29 µM; in assay [27], 5.2 µM. The compound further gave a Ki in [28] greater than 10 µM. For the same compound, the Ratio in [1] is 0.97; in assay [2], 1.66; in assay [3], 1.65; in assay [4], 0.95; in assay [6], 1.46; in assay [9] it was 0.98. Moreover, the Ratio in assay [10] is 0.97; in assay [11], 0.97; in assay [12], 1.72; in [14], 1.96.
